Each block holds one compound with its values, some of them ahead of it. Active and inactive are the calls of the source. The calls are words filed in the database; no cut-off is given here.
What was measured:
Gerbillinae [1] = test: Antagonist activity at NK1 receptor in iv dosed gerbil brain assessed as inhibition of GR73632-induced foot tapping after 1 hr; format: functional, organism-based
Procedure, shortened: (§1)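 Gerbils received the antagonist iv 1 h before central administration of the NK1 agonist GR73632. Hind-foot tapping was scored. ID50 (mg/kg) was derived for blockade of tapping, and plasma and brain IC50 (nM) were derived from drug levels at 1 h […].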

Rhesus monkey [2] = test: Ex vivo NK1 receptor occupancy in rhesus monkey brain assessed as concentration required for 90% occupancy at 67 nM plasma concentration by PET imaging analysis; format: functional, Macaca mulatta
Substance-K receptor = target: T1, Substance-K receptor (Homo sapiens, UniProt P21452); test: Binding affinity to human NK2 receptor
T1 sequence (P21452 whole entry): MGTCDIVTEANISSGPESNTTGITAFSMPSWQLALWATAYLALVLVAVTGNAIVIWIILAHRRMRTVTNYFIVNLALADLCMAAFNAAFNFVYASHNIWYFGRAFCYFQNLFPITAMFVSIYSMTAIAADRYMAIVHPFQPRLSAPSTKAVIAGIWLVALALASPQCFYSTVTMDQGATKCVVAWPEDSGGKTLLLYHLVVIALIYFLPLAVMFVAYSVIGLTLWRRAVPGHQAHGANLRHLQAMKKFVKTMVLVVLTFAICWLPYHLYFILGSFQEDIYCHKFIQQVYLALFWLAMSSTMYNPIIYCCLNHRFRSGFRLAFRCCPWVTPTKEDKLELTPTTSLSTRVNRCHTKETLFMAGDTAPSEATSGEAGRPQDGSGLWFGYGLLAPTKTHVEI

Rhesus monkey [3] = test: Ex vivo NK1 receptor occupancy in rhesus monkey brain assessed as concentration required for 50% occupancy at 13 nM plasma concentration by PET imaging analysis; format: functional, Macaca mulatta
Neuromedin-K receptor = target: T2, Neuromedin-K receptor (Homo sapiens, UniProt P29371); test: Binding affinity to human NK3 receptor
T2 sequence (P29371 whole entry): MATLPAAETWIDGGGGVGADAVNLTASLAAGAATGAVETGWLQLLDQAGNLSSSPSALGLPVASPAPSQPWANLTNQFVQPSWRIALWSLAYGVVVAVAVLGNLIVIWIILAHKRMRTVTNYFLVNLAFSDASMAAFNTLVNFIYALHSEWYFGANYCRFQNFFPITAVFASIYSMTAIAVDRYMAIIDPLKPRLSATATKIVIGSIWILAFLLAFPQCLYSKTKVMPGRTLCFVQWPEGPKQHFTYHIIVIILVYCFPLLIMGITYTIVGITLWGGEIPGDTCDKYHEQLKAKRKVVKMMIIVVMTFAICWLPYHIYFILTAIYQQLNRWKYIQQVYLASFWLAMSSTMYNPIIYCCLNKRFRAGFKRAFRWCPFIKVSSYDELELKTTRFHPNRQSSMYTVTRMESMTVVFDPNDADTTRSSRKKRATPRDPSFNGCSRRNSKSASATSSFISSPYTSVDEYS

Gerbillinae [4] = test: Antagonist activity at NK1 receptor in iv dosed gerbil assessed as inhibition of GR73632-induced foot tapping after 1 hr; format: functional; details: read-out: ID50 (the source's name); procedure, shortened: as §1
Gerbillinae [5] = test: Antagonist activity at NK1 receptor in iv dosed gerbil assessed as inhibition of GR73632-induced foot tapping; format: functional, organism-based; procedure, shortened: as §1
[6] = Oral bioavailability in rat at 2 mg/kg; format: ADME, organism-based; details: in vivo
Procedure, shortened: (§2)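 Rat PK used 1 mg/kg iv and 2 mg/kg po, while dog and monkey received 0.5 mg/kg iv and 1 mg/kg po. Oral dosing was given as a solution, either in ethanol/PEG400/water (20:40:40, v/v/v) or in Inwittor 742/Tween 80, depending on the compound. Plasma CLp, Vdss, t1/2 and F% were derived from these studies.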

Substance-P receptor [7] = target: T3, Substance-P receptor (Homo sapiens, UniProt P25103); test: Antagonist activity at human NK1 receptor expressed in CHO cells assessed as IP1 generation measured as remaining substance P response at 100 nM
[8] = Volume of distribution at steady state in rat at 1 mg/kg, iv and 2 mg/kg, po; format: ADME, organism-based; details: in vivo, read-out: Vdss; procedure, shortened: as §2
[9] = Metabolic stability in human hepatocytes assessed as compound remaining at 1 uM after 24 hrs; format: ADME, cell-based, Hepatocyte; details: read-out: Stability
Procedure, shortened: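 Tritium-labelled compound at 1 μM was incubated with cultured human hepatocytes (300 000 cells per incubation) for 24 h, followed by metabolite profiling.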

Cytochrome P450 2D6 = Cytochrome P450 2D6 (Homo sapiens, UniProt P10635); test: Inhibition of human CYP2D6; format: ADME
[10] = Half life in rat at 1 mg/kg, iv and 2 mg/kg, po; format: ADME, organism-based; details: in vivo; procedure, shortened: as §2
[11] = Plasma clearance in rat at 1 mg/kg, iv and 2 mg/kg, po; format: ADME, organism-based; procedure, shortened: as §2
Substance-P receptor [12] = target: T3, Substance-P receptor; test: Displacement of [125I]substance P from human NK1 receptor expressed in CHO cells in presence of human serum; format: cell-based
Procedure, shortened: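 Inhibition of [¹²⁵I]substance P binding to human NK1 receptor in vitro, with 50% human serum added to the binding medium; IC₅₀ (nM) derived.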

[13] = Plasma clearance in dog at 0.5 mg/kg, iv and 1 mg/kg, po; format: ADME, organism-based, Canis lupus familiaris; procedure, shortened: as §2
[14] = Volume of distribution at steady state in monkey at 0.5 mg/kg, iv and 1 mg/kg, po; format: ADME, organism-based, Macaca mulatta; details: rhesus monkey, in vivo, read-out: Vdss; procedure, shortened: as §2
Cytochrome P450 2C9 = Cytochrome P450 2C9 (Homo sapiens, UniProt P11712); test: Inhibition of human CYP2C9; format: ADME
Cytochrome P450 2C8 = target: T4, Cytochrome P450 2C8 (Homo sapiens, UniProt P10632); test: Inhibition of human CYP2C8; format: ADME
T4 sequence (P10632 whole entry): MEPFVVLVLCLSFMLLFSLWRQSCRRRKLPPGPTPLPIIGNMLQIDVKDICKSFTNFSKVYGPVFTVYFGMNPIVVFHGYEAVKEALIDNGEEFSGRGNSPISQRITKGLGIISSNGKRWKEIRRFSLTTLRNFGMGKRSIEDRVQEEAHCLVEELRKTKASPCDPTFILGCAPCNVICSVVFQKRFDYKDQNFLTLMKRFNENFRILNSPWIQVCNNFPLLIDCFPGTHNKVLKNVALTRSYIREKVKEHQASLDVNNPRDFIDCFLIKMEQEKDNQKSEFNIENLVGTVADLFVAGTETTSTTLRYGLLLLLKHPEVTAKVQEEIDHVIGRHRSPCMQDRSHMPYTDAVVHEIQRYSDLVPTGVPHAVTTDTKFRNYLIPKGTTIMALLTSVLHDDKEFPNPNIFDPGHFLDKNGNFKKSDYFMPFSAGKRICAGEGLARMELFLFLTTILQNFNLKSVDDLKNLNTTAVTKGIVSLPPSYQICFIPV

[15] = Oral bioavailability in monkey 1 mg/kg; format: ADME, organism-based, Macaca mulatta; details: rhesus monkey, in vivo; procedure, shortened: as §2
[16] = target: T5, Nuclear receptor subfamily 1 group I member 2 (Homo sapiens, UniProt O75469); test: Agonist activity at human PXR at 3.4 uM relative to rifampicin
T5 sequence (O75469 whole entry): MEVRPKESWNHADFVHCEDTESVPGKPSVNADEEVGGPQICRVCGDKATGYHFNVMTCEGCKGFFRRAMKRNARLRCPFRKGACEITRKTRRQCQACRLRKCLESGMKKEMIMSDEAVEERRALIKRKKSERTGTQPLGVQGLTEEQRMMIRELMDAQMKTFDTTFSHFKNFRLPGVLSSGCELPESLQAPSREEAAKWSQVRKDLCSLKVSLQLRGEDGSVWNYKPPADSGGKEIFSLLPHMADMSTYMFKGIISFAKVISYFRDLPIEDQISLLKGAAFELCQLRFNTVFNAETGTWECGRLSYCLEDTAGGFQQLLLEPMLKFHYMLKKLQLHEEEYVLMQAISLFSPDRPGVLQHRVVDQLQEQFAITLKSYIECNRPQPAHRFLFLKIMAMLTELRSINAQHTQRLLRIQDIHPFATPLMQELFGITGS
Procedure, shortened: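 PXR agonism was measured in human hepatocytes with test compound at 3.4 μM, and the response was expressed as % relative to rifampicin.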

[17] = Half life in dog at 0.5 mg/kg, iv and 1 mg/kg, po; format: ADME, organism-based, Canis lupus familiaris; details: in vivo; procedure, shortened: as §2
[18] = Plasma clearance in monkey at 0.5 mg/kg, iv and 1 mg/kg, po; format: ADME, organism-based, Macaca mulatta; details: rhesus monkey; procedure, shortened: as §2
[19] = Volume of distribution at steady state in dog at 0.5 mg/kg, iv and 1 mg/kg, po; format: ADME, organism-based, Canis lupus familiaris; details: in vivo, read-out: Vdss; procedure, shortened: as §2
Gerbillinae [20] = test: Antagonist activity at NK1 receptor in iv dosed gerbil plasma assessed as inhibition of GR73632-induced foot tapping after 1 hr; format: functional, organism-based; procedure, shortened: as §1
Cytochrome P450 3A4 = Cytochrome P450 3A4 (Homo sapiens, UniProt P08684); test: Inhibition of human CYP3A4; format: ADME
[21] = Oral bioavailability in dog 1 mg/kg; format: ADME, organism-based, Canis lupus familiaris; details: in vivo; procedure, shortened: as §2
[22] = Half life in monkey at 0.5 mg/kg, iv and 1 mg/kg, po; format: ADME, organism-based, Macaca mulatta; details: rhesus monkey, in vivo; procedure, shortened: as §2

T3 sequence (P25103 whole entry): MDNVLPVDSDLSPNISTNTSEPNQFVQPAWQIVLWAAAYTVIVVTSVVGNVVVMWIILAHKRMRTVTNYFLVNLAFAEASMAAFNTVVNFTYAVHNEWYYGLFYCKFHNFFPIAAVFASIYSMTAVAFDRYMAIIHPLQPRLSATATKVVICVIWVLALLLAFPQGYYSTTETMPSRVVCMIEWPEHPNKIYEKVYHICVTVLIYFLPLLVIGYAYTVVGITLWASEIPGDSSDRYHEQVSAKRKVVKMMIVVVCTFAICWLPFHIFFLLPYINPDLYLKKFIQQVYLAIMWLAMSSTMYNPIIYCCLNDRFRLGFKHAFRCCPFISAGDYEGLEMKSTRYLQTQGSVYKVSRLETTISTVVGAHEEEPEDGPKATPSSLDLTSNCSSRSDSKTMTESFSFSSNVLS
Sequence of Cytochrome P450 2D6 (P10635 whole entry): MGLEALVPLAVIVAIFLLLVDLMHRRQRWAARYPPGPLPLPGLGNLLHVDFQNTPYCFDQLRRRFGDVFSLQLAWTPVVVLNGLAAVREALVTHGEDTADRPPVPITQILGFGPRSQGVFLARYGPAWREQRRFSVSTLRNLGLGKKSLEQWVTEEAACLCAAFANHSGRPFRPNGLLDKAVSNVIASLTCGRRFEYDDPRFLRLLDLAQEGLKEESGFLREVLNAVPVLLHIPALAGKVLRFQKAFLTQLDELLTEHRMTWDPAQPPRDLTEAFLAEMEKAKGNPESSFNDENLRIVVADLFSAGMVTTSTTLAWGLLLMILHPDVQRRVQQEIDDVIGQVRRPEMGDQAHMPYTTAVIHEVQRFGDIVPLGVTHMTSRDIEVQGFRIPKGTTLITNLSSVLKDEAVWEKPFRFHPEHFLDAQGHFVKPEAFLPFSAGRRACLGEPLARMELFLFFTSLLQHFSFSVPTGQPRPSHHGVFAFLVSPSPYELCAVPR
Sequence of Cytochrome P450 2C9 (P11712 whole entry): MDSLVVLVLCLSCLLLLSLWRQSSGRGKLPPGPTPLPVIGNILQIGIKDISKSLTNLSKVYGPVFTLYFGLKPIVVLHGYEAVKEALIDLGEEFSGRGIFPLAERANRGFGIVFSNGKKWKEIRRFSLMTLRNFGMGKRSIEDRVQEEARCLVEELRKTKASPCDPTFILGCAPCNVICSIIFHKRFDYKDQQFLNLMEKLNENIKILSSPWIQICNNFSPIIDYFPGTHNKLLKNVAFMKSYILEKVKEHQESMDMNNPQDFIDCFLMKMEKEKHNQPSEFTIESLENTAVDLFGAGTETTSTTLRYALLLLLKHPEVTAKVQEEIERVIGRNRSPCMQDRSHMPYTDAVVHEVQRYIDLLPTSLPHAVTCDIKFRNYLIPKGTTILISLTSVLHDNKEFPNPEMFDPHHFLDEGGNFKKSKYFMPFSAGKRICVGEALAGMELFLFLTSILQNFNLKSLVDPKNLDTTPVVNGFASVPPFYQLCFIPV
Sequence of Cytochrome P450 3A4 (P08684 whole entry): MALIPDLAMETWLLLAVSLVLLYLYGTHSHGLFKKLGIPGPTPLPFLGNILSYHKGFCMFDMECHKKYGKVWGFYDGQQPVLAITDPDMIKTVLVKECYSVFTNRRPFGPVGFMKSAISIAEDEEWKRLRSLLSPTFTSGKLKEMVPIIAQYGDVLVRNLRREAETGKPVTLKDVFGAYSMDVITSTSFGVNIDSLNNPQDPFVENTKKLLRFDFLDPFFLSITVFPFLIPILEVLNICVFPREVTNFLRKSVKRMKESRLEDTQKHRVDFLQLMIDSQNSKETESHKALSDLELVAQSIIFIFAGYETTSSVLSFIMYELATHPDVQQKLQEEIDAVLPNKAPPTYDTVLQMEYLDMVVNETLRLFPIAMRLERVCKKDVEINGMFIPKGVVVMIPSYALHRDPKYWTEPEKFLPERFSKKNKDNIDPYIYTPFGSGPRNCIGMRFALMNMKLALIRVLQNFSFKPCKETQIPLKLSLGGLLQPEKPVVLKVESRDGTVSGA

IC50 (Gerbillinae [1]): 0.0077 µM
IC50 (Substance-K receptor): 2.4 µM
IC50 (Neuromedin-K receptor): 2.4 µM
inhibition (Gerbillinae [5]): Active
bioavailability [6]: 40%
residual activity (Substance-P receptor [7]): 5%
Compound: C[C@@H](O[C@H]1CC[C@@H]2CN(C3=CC(=O)CC3)C[C@H]2[C@@H]1c1ccc(F)cc1)c1cc(C(F)(F)F)cc(C(F)(F)F)c1 [SERLOPITANT]
Occ90 (Rhesus monkey [2]): 67 nM
Occ50 (Rhesus monkey [3]): 9 nM
ED50 (Gerbillinae [4]): 0.08 mg/kg

IC50 (Gerbillinae [1]): 0.008 µM
Vd [8]: 3.1 L/kg
remaining at 24 h, 1 µM [9]: 68%
IC50 (Substance-K receptor): 7.2 µM
IC50 (Neuromedin-K receptor): 2.5 µM
IC50 (Cytochrome P450 2D6): 61 µM
half-life [10]: 4.7 h
clearance [11]: 7.5 mL/min/kg
IC50 (Substance-P receptor [12]): 0.00075 µM
clearance [13]: 1.4 mL/min/kg
Vd [14]: 5.7 L/kg
IC50 (Cytochrome P450 2C9): 41 µM
IC50 (Cytochrome P450 2C8): 21 µM
inhibition (Gerbillinae [5]): Active
bioavailability [15]: 66%
Activity [16]: 14%
bioavailability [6]: 92%
half-life [17]: 11 h
clearance [18]: 8 mL/min/kg
Vd [19]: 1.2 L/kg
IC50 (Gerbillinae [20]): 0.005 µM
IC50 (Cytochrome P450 3A4): 15 µM
bioavailability [21]: 38%
residual activity (Substance-P receptor [7]): 3%
half-life [22]: 13 h
Compound: Cc1ccccc1[C@H]1[C@@H]2CN(C3=NC(=O)CO3)C[C@H]2CC[C@@H]1O[C@H](CO)c1cc(C(F)(F)F)cc(C(F)(F)F)c1
Occ90 (Rhesus monkey [2]): 22 nM
Occ50 (Rhesus monkey [3]): 13 nM
ED50 (Gerbillinae [4]): 0.03 mg/kg
